Experimental data reported in ChEMBL document CHEMBL1137451, “Synthesis and evaluation of antifungal properties of a series of the novel 2-amino-5-oxo-4-phenyl-5,6,7,8-tetrahydroquinoline-3-carbonitrile and its analogues” (Bioorg Med Chem, 2007).
Active and inactive are the calls of the source. The calls are words filed in the database; no cut-off is given here.

Legend:
Fusarium oxysporum [1] = assay: Antifungal activity against Fusarium oxysporum 1 at 100 ug/disc after 24 hrs by disc diffusion method; assay type: functional; conditions: read-out: IZ
How it was run: (§1)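 Yeast suspensions (C. albicans strains 1, 2) and mycelial suspensions (F. oxysporum strains 1, 2; Mucor sp.) spread on YPG (0.3% yeast extract, 0.5% peptone, 1% glucose) or PDA agar. Compound applied on filter-paper discs at the stated amount; 28 °C, 24 h. Read-out is inhibition zone diameter. Controls: 50% v/v DMSO vehicle, cycloheximide, amphotericin B.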

Mucor [2] = assay: Antifungal activity against Mucor at 100 ug/disc after 24 hrs by disc diffusion method; assay type: functional; how it was run: as §1
Fusarium oxysporum [3] = assay: Antifungal activity against Fusarium oxysporum 1 at 40 ug/disc after 24 hrs by disc diffusion method; assay type: functional; conditions: for zone of inhibition at 40 µg/disc: read-out: IZ; how it was run: as §1
Fusarium oxysporum [4] = assay: Antifungal activity against Fusarium oxysporum 2 after 24 hrs by disc diffusion method; assay type: functional
How it was run: (§2)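 Disc diffusion on Candida albicans strains 1 and 2 (yeast suspension), Fusarium oxysporum strains 1 and 2 and Mucor sp. (mycelial suspension), spread on YPG or PDA agar. Compound at graded amounts per filter-paper disc, 28 °C for 24 h. MIC taken as the lowest amount giving a 2 mm inhibition zone. Controls: 50% v/v DMSO vehicle, cycloheximide, amphotericin B.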

Fusarium oxysporum [5] = assay: Antifungal activity against Fusarium oxysporum 1 at 60 ug/disc after 24 hrs by disc diffusion method; assay type: functional; conditions: for zone of inhibition at 60 µg/disc: read-out: IZ; how it was run: as §1
Fusarium oxysporum [6] = assay: Antifungal activity against Fusarium oxysporum 2 at 60 ug/disc after 24 hrs by disc diffusion method; assay type: functional; conditions: read-out: IZ; how it was run: as §1
Candida albicans [7] = assay: Antifungal activity against Candida albicans 1 after 24 hrs by disc diffusion method; assay type: functional; how it was run: as §2
Mucor [8] = assay: Antifungal activity against Mucor at 60 ug/disc after 24 hrs by disc diffusion method; assay type: functional; how it was run: as §1
Candida albicans [9] = assay: Antifungal activity against Candida albicans 2 after 24 hrs by disc diffusion method; assay type: functional; how it was run: as §2
Fusarium oxysporum [10] = assay: Antifungal activity against Fusarium oxysporum 1 after 24 hrs by disc diffusion method; assay type: functional; how it was run: as §2
Candida albicans [11] = assay: Antifungal activity against Candida albicans 1 at 100 ug/disc after 24 hrs by disc diffusion method; assay type: functional; conditions: read-out: IZ; how it was run: as §1
Mucor [12] = assay: Antifungal activity against Mucor at 40 ug/disc after 24 hrs by disc diffusion method; assay type: functional; how it was run: as §1
Candida albicans [13] = assay: Antifungal activity against Candida albicans 2 at 60 ug/disc after 24 hrs by disc diffusion method; assay type: functional; conditions: for zone of inhibition at 60 µg/disc: read-out: IZ; how it was run: as §1
Fusarium oxysporum [14] = assay: Antifungal activity against Fusarium oxysporum 2 at 40 ug/disc after 24 hrs by disc diffusion method; assay type: functional; conditions: for zone of inhibition at 40 µg/disc: read-out: IZ; how it was run: as §1
Candida albicans [15] = assay: Antifungal activity against Candida albicans 2 at 100 ug/disc after 24 hrs by disc diffusion method; assay type: functional; conditions: read-out: IZ; how it was run: as §1
Candida albicans [16] = assay: Antifungal activity against Candida albicans 2 at 40 ug/disc after 24 hrs by disc diffusion method; assay type: functional; conditions: for zone of inhibition at 40 µg/disc: read-out: IZ; how it was run: as §1
Candida albicans [17] = assay: Antifungal activity against Candida albicans 1 at 60 ug/disc after 24 hrs by disc diffusion method; assay type: functional; conditions: for zone of inhibition at 60 µg/disc: read-out: IZ; how it was run: as §1
Candida albicans [18] = assay: Antifungal activity against Candida albicans 1 at 40 ug/disc after 24 hrs by disc diffusion method; assay type: functional; conditions: for zone of inhibition at 40 µg/disc: read-out: IZ; how it was run: as §1
Fusarium oxysporum [19] = assay: Antifungal activity against Fusarium oxysporum 2 at 100 ug/disc after 24 hrs by disc diffusion method; assay type: functional; conditions: read-out: IZ; how it was run: as §1
Benjaminiella poitrasii [20] = assay: Inhibition of yeast hypha transition at 20 ug/mL after 4 hrs
Benjaminiella poitrasii [21] = assay: Inhibition of Benjaminiella poitrasii chitin synthase at 4 ug/mL
How it was run: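 Chitin synthase from Benjaminiella poitrasii measured with and without compound at 4 µg/ml, using a non-radioactive chitin synthase assay. Nikkomycin Z used as reference.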

| Structure (SMILES) | zone of inhibition at 100 µg/disc (Fusarium oxysporum [1]) | Activity (Mucor [2]) | MIC (Fusarium oxysporum [4]) | zone of inhibition at 60 µg/disc (Fusarium oxysporum [5]) | zone of inhibition at 60 µg/disc (Fusarium oxysporum [6]) | MIC (Candida albicans [7]) | Activity (Mucor [8]) | MIC (Candida albicans [9]) | MIC (Fusarium oxysporum [10]) | zone of inhibition at 100 µg/disc (Candida albicans [11]) | Activity (Mucor [12]) | zone of inhibition at 60 µg/disc (Candida albicans [13]) | zone of inhibition at 40 µg/disc (Fusarium oxysporum [14]) | zone of inhibition at 100 µg/disc (Candida albicans [15]) | zone of inhibition at 60 µg/disc (Candida albicans [17]) | zone of inhibition at 100 µg/disc (Fusarium oxysporum [19]) | inhibition at 20 µg/mL (Benjaminiella poitrasii [20]) | inhibition (Benjaminiella poitrasii [21]) | Activity (Candida albicans [16]) | Activity (Candida albicans [18]) | other results |
| --- | --- | --- | --- | --- | --- | --- | --- | --- | --- | --- | --- | --- | --- | --- | --- | --- | --- | --- | --- | --- | --- |
| C[C@@H]1C[C@@H]([C@H](O)CC2CC(=O)NC(=O)C2)C(=O)[C@@H](C)C1 [CYCLOHEXIMIDE] | 7 mm | inactive | 20 µg/disc | 5 mm | 5 mm | 40 µg/disc | inactive | 40 µg/disc | 20 µg/disc | 7 mm | inactive | 4 mm | 3 mm | 7 mm | 4 mm | 7 mm |  |  |  |  | zone of inhibition at 40 µg/disc (Fusarium oxysporum [3]): 3 mm; zone of inhibition at 40 µg/disc (Candida albicans [16]): 2 mm; zone of inhibition at 40 µg/disc (Candida albicans [18]): 2 mm |
| COc1cc(-c2c(C#N)c(N)nc3c2C(=O)CCC3)cc(OC)c1OC | 4 mm | inactive | 20 µg/disc | 2 mm | 2 mm | 100 µg/disc | inactive | 100 µg/disc | 20 µg/disc | 7 mm | inactive |  | 2 mm | 7 mm |  | 4 mm | 95% | 81% | inactive | inactive | zone of inhibition at 40 µg/disc (Fusarium oxysporum [3]): 2 mm; Activity (Candida albicans [13]): inactive; Activity (Candida albicans [17]): inactive |
| N#Cc1c(N)nc2c(c1-c1cccc(NC(=O)CCN3CCOCC3)c1)C(=O)CCC2 | 5 mm | inactive | 40 µg/disc | 3 mm | 3 mm | 40 µg/disc | inactive | 40 µg/disc | 40 µg/disc | 7 mm | inactive | 2 mm | 2 mm | 7 mm | 2 mm | 5 mm | 95% | 61% |  |  | zone of inhibition at 40 µg/disc (Fusarium oxysporum [3]): 2 mm; zone of inhibition at 40 µg/disc (Candida albicans [16]): 2 mm; zone of inhibition at 40 µg/disc (Candida albicans [18]): 2 mm |
| N#Cc1c(N)nc2c(c1-c1ccccc1)C(=O)CCC2 | 6 mm | inactive | 60 µg/disc | 3 mm | 3 mm | 60 µg/disc | inactive | 60 µg/disc | 60 µg/disc | 6 mm | inactive | 2 mm | 3 mm | 6 mm | 2 mm | 6 mm | 90% | 66% | inactive | inactive | Activity (Fusarium oxysporum [3]): inactive |
| N#Cc1c(N)nc2c(c1-c1ccc([N+](=O)[O-])cc1)C(=O)CCC2 | 3 mm | inactive | 60 µg/disc | 2 mm | 2 mm | 60 µg/disc | inactive | 60 µg/disc | 60 µg/disc | 5 mm | inactive | 3 mm |  | 5 mm | 3 mm | 3 mm | 95% | 61% | inactive | inactive | Activity (Fusarium oxysporum [3]): inactive; Activity (Fusarium oxysporum [14]): inactive |
| Cc1ccc(-c2c(C(N)=O)c(N)nc3c2C(=O)CCC3)cc1 | 4 mm | inactive | 100 µg/disc |  | 2 mm | 60 µg/disc | inactive | 60 µg/disc | 100 µg/disc | 4 mm | inactive | 2 mm |  | 4 mm | 2 mm | 4 mm | 95% | 66% | inactive | inactive | Activity (Fusarium oxysporum [3]): inactive; Activity (Fusarium oxysporum [5]): inactive; Activity (Fusarium oxysporum [14]): inactive |
